Active and inactive are the calls of the source. The calls are words filed in the database; no cut-off is given here.
Columns and labels:
[1] = biological target: Kelch-like ECH-associated protein 1 (Mus musculus) (UniProt Q9Z2X8); assay: Binding affinity to recombinant mouse poly His-tagged Keap1 expressed in Escherichia coli assessed as chemical modification of Cys-489 residue incubated up to 24 hrs by LC-MS/MS analysis
Method in brief: (§1)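 Recombinant His-tagged protein (human GSTP1 or mouse Keap1) purified by nickel affinity and incubated on-bead with the stated molar excess of compound for up to 24 h, pH 8.4, 37 °C. Free cysteines capped with 55 mM iodoacetamide for 15 min, trypsin digest overnight at 37 °C, LC-MS/MS detection of adduct mass shifts on peptide y/b ions.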

[2] = biological target: Kelch-like ECH-associated protein 1 (Mus musculus) (UniProt Q9Z2X8); assay: Binding affinity to mouse V5-tagged Keap1 expressed in HEK293T cells assessed as chemical modification of Cys-257 residue at 100 uM incubated for by LC-MS/MS analysis; type: cell-based; settings: HEK-293T
Method in brief: (§2)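 Mouse Keap1-V5 expressed ectopically in HEK293T cells; cells exposed to 100 µM compound for 1 h. Keap1-V5 immunopurified from lysates, free cysteines capped with iodoacetamide, trypsin-digested overnight at 37 °C, then LC-MS/MS. Modification frequency per cysteine from n=4 independent experiments.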

[3] = biological target: Kelch-like ECH-associated protein 1 (Mus musculus) (UniProt Q9Z2X8); assay: Binding affinity to mouse V5-tagged Keap1 expressed in HEK293T cells assessed as chemical modification of Cys-288 residue at 100 uM incubated for by LC-MS/MS analysis; type: cell-based; settings: HEK-293T; method in brief: as §2
[4] = biological target: Kelch-like ECH-associated protein 1 (Mus musculus) (UniProt Q9Z2X8); assay: Binding affinity to recombinant mouse poly His-tagged Keap1 expressed in Escherichia coli assessed as chemical modification of Cys-273 residue incubated up to 24 hrs by LC-MS/MS analysis; method in brief: as §1
[5] = biological target: Kelch-like ECH-associated protein 1 (Mus musculus) (UniProt Q9Z2X8); assay: Binding affinity to mouse V5-tagged Keap1 expressed in HEK293T cells assessed as chemical modification of Cys-434 residue at 100 uM incubated for by LC-MS/MS analysis; type: cell-based; settings: HEK-293T; method in brief: as §2
[6] = biological target: Kelch-like ECH-associated protein 1 (Mus musculus) (UniProt Q9Z2X8); assay: Binding affinity to recombinant mouse poly His-tagged Keap1 expressed in Escherichia coli assessed as chemical modification of Cys-434 residue incubated up to 24 hrs by LC-MS/MS analysis; method in brief: as §1
[7] = biological target: Kelch-like ECH-associated protein 1 (Mus musculus) (UniProt Q9Z2X8); assay: Binding affinity to recombinant mouse poly His-tagged Keap1 expressed in Escherichia coli assessed as chemical modification of Cys-257 residue incubated up to 24 hrs by LC-MS/MS analysis; method in brief: as §1
[8] = biological target: Glutathione S-transferase P (Homo sapiens) (UniProt P09211); assay: Binding affinity to recombinant human poly His-tagged GSTP1 expressed in Escherichia coli assessed as chemical modification at Cys-47 at 100:1 compound:protein molar ratio after 24 hrs by LC-MS/MS analysis; method in brief: as §1
Sequence of Glutathione S-transferase P (Homo sapiens) (P09211 2-210 limits assumed): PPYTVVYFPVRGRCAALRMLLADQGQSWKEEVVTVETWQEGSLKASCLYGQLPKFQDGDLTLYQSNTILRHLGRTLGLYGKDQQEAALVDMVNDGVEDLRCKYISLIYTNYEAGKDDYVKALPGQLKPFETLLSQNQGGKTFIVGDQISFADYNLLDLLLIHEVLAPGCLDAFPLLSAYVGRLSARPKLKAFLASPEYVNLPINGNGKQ

[9] = Cytotoxicity against rat H42E cells expressing ARE8L assessed as cellular ATP level after 24 hrs by Celltiter-Glo luminescent cell viability assay; type: cell-based
Method in brief: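 H4IIE-ARE8L rat hepatoma cells grown in DMEM with 10% FBS, glutamine, HEPES and non-essential amino acids, and exposed 24 h to compounds at 0.5% DMSO. Cellular ATP measured by CellTiter-Glo luminescence and expressed relative to vehicle. Mean ± S.D., n=4.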

[10] = biological target: Glutathione S-transferase P (Homo sapiens) (UniProt P09211); assay: Binding affinity to recombinant human poly His-tagged GSTP1 expressed in Escherichia coli assessed as chemical modification of Cys-47 residue at 1:1 compound:protein molar ratio after 24 hrs by LC-MS/MS analysis in presence of methyl 2-cyano-3,12-dioxooleana-1,9(11)-dien-28-oate
Method in brief: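 Competition format. His-tagged human GSTP1 was held on-bead at pH 8.4, 37 °C and pre-incubated 1 h with molar excesses of the competitor. The probe was then added at 1:1 molar ratio for another 24 h, with the competitor kept in the buffer. Cysteines capped with iodoacetamide, followed by tryptic digestion and LC-MS/MS of Cys-47 modification.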

[11] = biological target: Kelch-like ECH-associated protein 1 (Mus musculus) (UniProt Q9Z2X8); assay: Binding affinity to recombinant mouse poly His-tagged Keap1 expressed in Escherichia coli assessed as chemical modification of Cys-288 residue incubated up to 24 hrs by LC-MS/MS analysis; method in brief: as §1
[12] = biological target: T1, Nuclear factor erythroid 2-related factor 2 (Rattus norvegicus) (UniProt O54968); assay: Induction of NRF2 activation in rat H42E cells expressing ARE8L assessed as reporter transgene activity after 24 hrs by luminescence assay; type: cell-based
T1 sequence (whole entry): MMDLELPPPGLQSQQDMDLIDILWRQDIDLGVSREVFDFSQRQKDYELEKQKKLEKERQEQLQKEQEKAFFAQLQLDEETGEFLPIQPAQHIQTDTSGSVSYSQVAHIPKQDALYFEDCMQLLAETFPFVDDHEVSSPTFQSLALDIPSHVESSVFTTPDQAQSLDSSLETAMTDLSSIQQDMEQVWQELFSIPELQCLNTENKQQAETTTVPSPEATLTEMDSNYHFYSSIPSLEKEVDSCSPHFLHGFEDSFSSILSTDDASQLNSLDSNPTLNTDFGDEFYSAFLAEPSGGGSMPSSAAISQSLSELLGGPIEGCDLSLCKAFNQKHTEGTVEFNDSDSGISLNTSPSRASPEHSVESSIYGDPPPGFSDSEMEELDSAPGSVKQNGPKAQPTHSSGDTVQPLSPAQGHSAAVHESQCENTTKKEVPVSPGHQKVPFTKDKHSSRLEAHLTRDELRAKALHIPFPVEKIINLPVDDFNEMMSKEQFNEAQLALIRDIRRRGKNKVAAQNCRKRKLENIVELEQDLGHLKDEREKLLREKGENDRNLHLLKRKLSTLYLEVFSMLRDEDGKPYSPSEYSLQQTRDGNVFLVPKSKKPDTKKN
Method in brief: (§3)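 Reporter cells (H4IIE-ARE8L) exposed 24 h to compounds at 0.5% DMSO. Cells washed in PBS, then given 150 µg/mL D-luciferin in PBS for 5 min before reading luminescence. Signal normalised to vehicle-treated cells. The concentration giving a 2-fold rise in reporter activity (CD) was taken from the concentration-response data. Mean ± S.D., n=4.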

[13] = Thiol reactivity using beta-mercaptoethanol assessed as chemical shifts at 25 degC by NMR spectroscopy
[14] = Thiol reactivity using beta-mercaptoethanol assessed as chemical shifts in presence of triethylamine at 25 degC by NMR spectroscopy
[15] = biological target: Kelch-like ECH-associated protein 1 (Mus musculus) (UniProt Q9Z2X8); assay: Binding affinity to mouse V5-tagged Keap1 expressed in HEK293T cells assessed as chemical modification of Cys-489 residue at 100 uM incubated for by LC-MS/MS analysis; type: cell-based; settings: HEK-293T; method in brief: as §2
[16] = biological target: Kelch-like ECH-associated protein 1 (Mus musculus) (UniProt Q9Z2X8); assay: Binding affinity to recombinant mouse poly His-tagged Keap1 expressed in Escherichia coli assessed as chemical modification of Cys-613 residue incubated up to 24 hrs by LC-MS/MS analysis; method in brief: as §1
[17] = Thiol reactivity using N-acetyl cysteine assessed as chemical shifts at 25 degC by NMR spectroscopy
[18] = biological target: Kelch-like ECH-associated protein 1 (Mus musculus) (UniProt Q9Z2X8); assay: Binding affinity to mouse V5-tagged Keap1 expressed in HEK293T cells assessed as chemical modification of Cys-273 residue at 100 uM incubated for by LC-MS/MS analysis; type: cell-based; settings: HEK-293T; method in brief: as §2
[19] = biological target: T1, Nuclear factor erythroid 2-related factor 2 (Rattus norvegicus); assay: Induction of NRF2 activation in rat H42E cells expressing ARE8L assessed as increase in reporter transgene activity after 24 hrs by luminescence assay; type: cell-based; method in brief: as §3
[20] = biological target: Glutathione S-transferase P (Homo sapiens) (UniProt P09211); assay: Binding affinity to recombinant human poly His-tagged GSTP1 expressed in Escherichia coli assessed as chemical modification at Cys-47 at 10:1 compound:protein molar ratio after 1 hr by LC-MS/MS analysis; method in brief: as §1
[21] = biological target: T1, Nuclear factor erythroid 2-related factor 2 (Rattus norvegicus); assay: Stabilization of NRF2 in rat H42E cells expressing ARE8L at 0.01 to 30 nM after 1 hr by Western blot analysis; type: cell-based
Method in brief: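 H4IIE-ARE8L cells exposed 1 h to the compound. Nrf2 protein accumulation detected by immunoblot. DMSO (0.5%) served as negative control and MG132 (10 μM) as positive control. Representative of n=3 independent experiments.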

Sequence of Kelch-like ECH-associated protein 1 (Mus musculus) (Q9Z2X8 whole entry): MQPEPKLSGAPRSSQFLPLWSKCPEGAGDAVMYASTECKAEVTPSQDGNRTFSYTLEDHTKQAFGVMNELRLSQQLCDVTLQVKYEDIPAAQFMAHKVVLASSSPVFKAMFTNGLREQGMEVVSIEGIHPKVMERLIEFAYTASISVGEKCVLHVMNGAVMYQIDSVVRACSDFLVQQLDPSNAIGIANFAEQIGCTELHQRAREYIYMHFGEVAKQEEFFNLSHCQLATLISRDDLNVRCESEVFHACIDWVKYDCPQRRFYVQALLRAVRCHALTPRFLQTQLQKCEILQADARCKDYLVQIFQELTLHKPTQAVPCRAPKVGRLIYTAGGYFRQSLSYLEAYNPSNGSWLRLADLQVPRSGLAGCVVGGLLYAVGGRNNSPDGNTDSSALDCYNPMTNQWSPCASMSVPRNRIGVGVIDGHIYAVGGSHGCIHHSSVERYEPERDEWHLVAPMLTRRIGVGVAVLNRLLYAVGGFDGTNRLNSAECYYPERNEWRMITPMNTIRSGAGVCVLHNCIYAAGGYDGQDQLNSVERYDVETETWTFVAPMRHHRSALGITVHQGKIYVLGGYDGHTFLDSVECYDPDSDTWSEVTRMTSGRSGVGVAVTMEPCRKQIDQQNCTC

## COC(=O)[C@]12CCC(C)(C)C[C@H]1[C@H]1C(=O)C=C3[C@@]4(C)[C@H]5O[C@@]5(C#N)C(=O)C(C)(C)[C@@H]4CC[C@@]3(C)[C@]1(C)CC2
[1]
  Activity: Dose-dependent effect
[2]
  Activity: Active
[3]
  Activity: Active
[4]
  Activity: Dose-dependent effect
[5]
  Activity: Active
[6]
  Activity: Dose-dependent effect
[7]
  Activity: Dose-dependent effect
[8]
  Activity: Active
[9]
  IC50: 4.3 µM
[10]
  Activity: inactive
[11]
  Activity: Dose-dependent effect
[12]
  CD: 0.002 µM
[13]
  Activity: inactive
[14]
  Activity: 5.15 ppm
[15]
  Activity: Active
[16]
  Activity: Dose-dependent effect
[17]
  Activity: inactive
[18]
  Activity: Active

## COC(=O)[C@]12CCC(C)(C)C[C@H]1[C@H]1C(=O)C=C3[C@@]4(C)C=CC(=O)C(C)(C)[C@@H]4CC[C@@]3(C)[C@]1(C)CC2
[19]
  Activity: Dose-dependent effect
[12]
  CD: 0.9 µM

## COC(=O)[C@]12CCC(C)(C)C[C@H]1[C@H]1C(=O)C=C3[C@@]4(C)CCC(=O)C(C)(C)[C@@H]4CC[C@@]3(C)[C@]1(C)CC2
[12]
  CD: 1.2 µM

## COC(=O)[C@]12CCC(C)(C)C[C@H]1[C@H]1C(=O)C=C3[C@@]4(C)C=C(C#N)C(=O)C(C)(C)[C@@H]4CC[C@@]3(C)[C@]1(C)CC2 [BARDOXOLONE METHYL]
[1]
  Activity: inactive
[4]
  Activity: inactive
[6]
  Activity: inactive
[7]
  Activity: inactive
[20]
  Activity: Active
[9]
  IC50: 1.4 µM
[11]
  Activity: inactive
[12]
  CD: 0.0005 µM
[13]
  Activity: 5.85 ppm
[16]
  Activity: inactive
[17]
  Activity: 5.81 ppm
[21]
  Activity: Active

## COC(=O)[C@]12CCC(C)(C)C[C@H]1[C@H]1C(=O)C=C3[C@@]4(C)[C@H]5O[C@H]5C(=O)C(C)(C)[C@@H]4CC[C@@]3(C)[C@]1(C)CC2
[19]
  Activity: Dose-dependent effect
[12]
  CD: 15.4 µM

## COC(=O)[C@]12CCC(C)(C)C[C@H]1[C@H]1C(=O)C=C3[C@@]4(C)CC[C@H](OC(C)=O)C(C)(C)[C@@H]4CC[C@@]3(C)[C@]1(C)CC2
[12]
  CD: 17.6 µM

## COC(=O)[C@]12CCC(C)(C)C[C@H]1[C@H]1C(=O)C=C3[C@@]4(C)CC(C#N)C(=O)C(C)(C)[C@@H]4CC[C@@]3(C)[C@]1(C)CC2 (some centres undefined)
[12]
  CD: 0.009 µM
[13]
  Activity: inactive
[14]
  Activity: inactive

Source: ChEMBL document CHEMBL3785089, “Design and Synthesis of Irreversible Analogues of Bardoxolone Methyl for the Identification of Pharmacologically Relevant Targets and Interaction Sites” (J Med Chem, 2016)
